Experimental data: ChEMBL document CHEMBL4689842, “EUbOPEN Chemogenomics Library wave 1” (2021)

Tested on: Fibroblast
Test: Multiplex assay against human fibroblast
Format: toxicity, cell-based
Summary of the method: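 Phenotypes for tubulin, mitochondrial mass and membrane permeability are expressed as per cents of healthy-nucleus cells. Cells were stained live at seeding with Hoechst33342, BioTracker Green Microtubule Cytoskeleton Dye, MitoTracker Red and Annexin V Alexa Fluor 680, then imaged after compound addition on a CQ1 microscope at 37°C and 5% CO2. Machine-learning gating in CellPathfinder separated Hoechst high-intensity objects from normal cells, divided normal cells by nuclear state (healthy, pyknosed, fragmented) and divided pyknosed cells into mitotic or apoptotic.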

[1] = 12 h, 1 µM, compound concentration 1 uM, replicate 1
[2] = 12 h, 1 µM, compound concentration 1 uM, replicate 2
[3] = 12 h, 10 µM, compound concentration 10 uM, replicate 1
[4] = 12 h, 10 µM, compound concentration 10 uM, replicate 2
[5] = 24 h, 1 µM, compound concentration 1 uM, replicate 1
[6] = 24 h, 1 µM, compound concentration 1 uM, replicate 2
[7] = 24 h, 10 µM, compound concentration 10 uM, replicate 1
[8] = 24 h, 10 µM, compound concentration 10 uM, replicate 2
[9] = 48 h, 1 µM, compound concentration 1 uM, replicate 1
[10] = 48 h, 1 µM, compound concentration 1 uM, replicate 2
[11] = 48 h, 10 µM, compound concentration 10 uM, replicate 1
[12] = 48 h, 10 µM, compound concentration 10 uM, replicate 2

Cn1cc(-c2[nH]c3cc(NC(=O)[C@H](N)C4CCCCC4)cc4c3c2C=NNC4=O)cn1
Population Apoptotic (%) [1]: 76%
Population Fragmented Nuclei (%) [1]: 27%
Population Healthy Nuclei (%) [1]: 42%
Population Hoechst High Intensity Objects (%) [1]: 8%
Population Membrane Permeable-Phenotype (%) [1]: 18%
Population Mitochondria Different-Phenotype (%) [1]: 13%
Population Mitotic Cells (%) [1]: 23%
Population Normal (%) [1]: 91%
Population Pyknosed Nuclei (%) [1]: 30%
Population Tubulin-Different-Phenotype (%) [1]: 28%
Total Cell Count [1]: 138
Population Apoptotic (%) [2]: 33%
Population Fragmented Nuclei (%) [2]: 13%
Population Healthy Nuclei (%) [2]: 72%
Population Hoechst High Intensity Objects (%) [2]: 3%
Population Membrane Permeable-Phenotype (%) [2]: 4%
Population Mitochondria Different-Phenotype (%) [2]: 7%
Population Mitotic Cells (%) [2]: 66%
Population Normal (%) [2]: 96%
Population Pyknosed Nuclei (%) [2]: 13%
Population Tubulin-Different-Phenotype (%) [2]: 12%
Total Cell Count [2]: 51
Population Apoptotic (%) [3]: 69%
Population Fragmented Nuclei (%) [3]: 48%
Population Healthy Nuclei (%) [3]: 38%
Population Hoechst High Intensity Objects (%) [3]: 20%
Population Membrane Permeable-Phenotype (%) [3]: 20%
Population Mitochondria Different-Phenotype (%) [3]: 4%
Population Mitotic Cells (%) [3]: 30%
Population Normal (%) [3]: 79%
Population Pyknosed Nuclei (%) [3]: 13%
Population Tubulin-Different-Phenotype (%) [3]: 43%
Total Cell Count [3]: 244
Population Fragmented Nuclei (%) [4]: 37%
Population Healthy Nuclei (%) [4]: 42%
Population Hoechst High Intensity Objects (%) [4]: 9%
Population Membrane Permeable-Phenotype (%) [4]: 21%
Population Mitochondria Different-Phenotype (%) [4]: 53%
Population Normal (%) [4]: 90%
Population Pyknosed Nuclei (%) [4]: 19%
Population Tubulin-Different-Phenotype (%) [4]: 57%
Total Cell Count [4]: 91
Population Apoptotic (%) [5]: 58%
Population Fragmented Nuclei (%) [5]: 27%
Population Healthy Nuclei (%) [5]: 44%
Population Hoechst High Intensity Objects (%) [5]: 12%
Population Membrane Permeable-Phenotype (%) [5]: 20%
Population Mitochondria Different-Phenotype (%) [5]: 3%
Population Mitotic Cells (%) [5]: 41%
Population Normal (%) [5]: 87%
Population Pyknosed Nuclei (%) [5]: 28%
Population Tubulin-Different-Phenotype (%) [5]: 26%
Total Cell Count [5]: 137
Population Apoptotic (%) [6]: 43%
Population Fragmented Nuclei (%) [6]: 13%
Population Healthy Nuclei (%) [6]: 70%
Population Hoechst High Intensity Objects (%) [6]: 3%
Population Membrane Permeable-Phenotype (%) [6]: 9%
Population Mitochondria Different-Phenotype (%) [6]: 6%
Population Mitotic Cells (%) [6]: 56%
Population Normal (%) [6]: 96%
Population Pyknosed Nuclei (%) [6]: 15%
Population Tubulin-Different-Phenotype (%) [6]: 15%
Total Cell Count [6]: 52
Population Apoptotic (%) [7]: 62%
Population Fragmented Nuclei (%) [7]: 54%
Population Healthy Nuclei (%) [7]: 37%
Population Hoechst High Intensity Objects (%) [7]: 23%
Population Membrane Permeable-Phenotype (%) [7]: 20%
Population Mitochondria Different-Phenotype (%) [7]: 1%
Population Mitotic Cells (%) [7]: 37%
Population Normal (%) [7]: 76%
Population Pyknosed Nuclei (%) [7]: 8%
Population Tubulin-Different-Phenotype (%) [7]: 52%
Total Cell Count [7]: 256
Population Apoptotic (%) [8]: 86%
Population Fragmented Nuclei (%) [8]: 34%
Population Healthy Nuclei (%) [8]: 29%
Population Hoechst High Intensity Objects (%) [8]: 16%
Population Membrane Permeable-Phenotype (%) [8]: 44%
Population Mitochondria Different-Phenotype (%) [8]: 61%
Population Mitotic Cells (%) [8]: 13%
Population Normal (%) [8]: 83%
Population Pyknosed Nuclei (%) [8]: 36%
Population Tubulin-Different-Phenotype (%) [8]: 55%
Total Cell Count [8]: 106
Population Apoptotic (%) [9]: 43%
Population Fragmented Nuclei (%) [9]: 30%
Population Healthy Nuclei (%) [9]: 49%
Population Hoechst High Intensity Objects (%) [9]: 14%
Population Membrane Permeable-Phenotype (%) [9]: 26%
Population Mitochondria Different-Phenotype (%) [9]: 3%
Population Mitotic Cells (%) [9]: 56%
Population Normal (%) [9]: 85%
Population Pyknosed Nuclei (%) [9]: 20%
Population Tubulin-Different-Phenotype (%) [9]: 26%
Total Cell Count [9]: 134
Population Apoptotic (%) [10]: 0%
Population Fragmented Nuclei (%) [10]: 47%
Population Healthy Nuclei (%) [10]: 50%
Population Hoechst High Intensity Objects (%) [10]: 15%
Population Membrane Permeable-Phenotype (%) [10]: 20%
Population Mitochondria Different-Phenotype (%) [10]: 2%
Population Mitotic Cells (%) [10]: 100%
Population Normal (%) [10]: 84%
Population Pyknosed Nuclei (%) [10]: 2%
Population Tubulin-Different-Phenotype (%) [10]: 38%
Total Cell Count [10]: 103
Population Apoptotic (%) [11]: 77%
Population Fragmented Nuclei (%) [11]: 52%
Population Healthy Nuclei (%) [11]: 41%
Population Hoechst High Intensity Objects (%) [11]: 39%
Population Membrane Permeable-Phenotype (%) [11]: 14%
Population Mitochondria Different-Phenotype (%) [11]: 3%
Population Mitotic Cells (%) [11]: 22%
Population Normal (%) [11]: 60%
Population Pyknosed Nuclei (%) [11]: 5%
Population Tubulin-Different-Phenotype (%) [11]: 36%
Total Cell Count [11]: 251
Population Apoptotic (%) [12]: 50%
Population Fragmented Nuclei (%) [12]: 62%
Population Healthy Nuclei (%) [12]: 35%
Population Hoechst High Intensity Objects (%) [12]: 32%
Population Membrane Permeable-Phenotype (%) [12]: 11%
Population Mitochondria Different-Phenotype (%) [12]: 2%
Population Mitotic Cells (%) [12]: 50%
Population Normal (%) [12]: 67%
Population Pyknosed Nuclei (%) [12]: 1%
Population Tubulin-Different-Phenotype (%) [12]: 53%
Total Cell Count [12]: 186
